In the library only some 3.8% were active in any assay of this set; here they are far more common.
MC4R barr agon – MC4R agonists recruiting beta-arrestin, primary screen, cell-based, luminescence, agonist arm of biased-ligand search | activation, % at 8.9 µM | U2OS MC4R beta-arrestin complementation; percent of melanotan II response, DMSO zero | 360,000 compounds, 0.98% hits | Melanocortin receptor 4 (Homo sapiens), P32245;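 active = activation above a per-plate cutoff, the mean activation of sample wells on that plate plus 3 SD, cut at about 8% in these data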
Beta apoptosis – inhibitors of cytokine-induced beta cell apoptosis, primary screen, luminescence. INS-1E cytokine-induced death, ATP luminescence, 48 h; percent of positive-control rescue, neutral wells zero. protection from apoptosis, % (concentration not given with the values). 300,000 compounds, 0.8% hits;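 active = Every replicate reaches about 75%, or at least half do and their mean reaches it too, limit read from the data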;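 note: higher means more ATP so stronger rescue from cytokine killing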
ANO1 block – TMEM16A chloride channel inhibitors, primary screen, cell-based, HTS. Anoctamin-1 (Mus musculus), Q8BHY3. HEK293 TMEM16A/YFP iodide influx fluorescence, ionomycin. normalized B-score (activity score, 25-100; higher = stronger inhibition) at 10 µM. 310,000 compounds, 1.2% hits. AID 588511, 2011;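 active = ratio plate-corrected score three or more library SD toward inhibition, starting fluorescence score within five deviations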;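 note: score derived from kinetic fluorescence span divided by baseline fluorescence per well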
Target sequence (Q8BHY3 whole entry, looked up): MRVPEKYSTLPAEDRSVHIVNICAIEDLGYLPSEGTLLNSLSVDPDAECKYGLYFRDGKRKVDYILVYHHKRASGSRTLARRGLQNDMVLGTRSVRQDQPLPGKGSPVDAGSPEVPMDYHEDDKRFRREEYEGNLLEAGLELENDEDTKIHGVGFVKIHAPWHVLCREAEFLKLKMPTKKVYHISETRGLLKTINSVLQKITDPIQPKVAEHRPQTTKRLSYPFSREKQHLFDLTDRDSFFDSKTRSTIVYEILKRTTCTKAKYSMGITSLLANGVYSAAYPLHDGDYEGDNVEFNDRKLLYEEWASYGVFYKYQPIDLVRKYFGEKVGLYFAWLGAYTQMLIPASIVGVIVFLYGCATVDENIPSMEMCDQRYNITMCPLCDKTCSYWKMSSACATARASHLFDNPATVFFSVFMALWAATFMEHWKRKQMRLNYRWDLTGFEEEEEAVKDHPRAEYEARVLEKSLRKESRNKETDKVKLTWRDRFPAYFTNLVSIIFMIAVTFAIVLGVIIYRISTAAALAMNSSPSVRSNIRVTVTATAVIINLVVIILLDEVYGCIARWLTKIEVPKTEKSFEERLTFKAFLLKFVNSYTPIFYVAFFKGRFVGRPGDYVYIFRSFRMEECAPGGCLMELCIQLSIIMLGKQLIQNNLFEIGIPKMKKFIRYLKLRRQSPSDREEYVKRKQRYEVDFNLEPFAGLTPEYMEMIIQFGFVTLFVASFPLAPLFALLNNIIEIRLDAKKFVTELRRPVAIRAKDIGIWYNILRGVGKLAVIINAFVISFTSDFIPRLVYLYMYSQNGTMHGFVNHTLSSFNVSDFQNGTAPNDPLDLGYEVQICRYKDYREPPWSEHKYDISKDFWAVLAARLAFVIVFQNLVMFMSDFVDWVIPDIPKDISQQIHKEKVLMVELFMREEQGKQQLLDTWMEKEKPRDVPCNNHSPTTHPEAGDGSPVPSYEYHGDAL
ANO1 activ – TMEM16A chloride channel activators or potentiators, primary screen, cell-based, HTS | HEK293 TMEM16A/YFP-H148Q/I152L, iodide quench fluorescence; stronger effect = lower value | 340,000 compounds, 0.3% hits | B-score at 10 µM | Anoctamin-1 (Mus musculus), Q8BHY3;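 active = fluorescence-ratio B-score plate-corrected deviation score at least 3 library SD below zero, with starting fluorescence score within 5 deviations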;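 note: channel opened by trigger with iodide after compound preincubation; score built on the fluorescence ratio of max minus min over baseline; more negative score means more quench and so TMEM16A activation or potentiation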
MC4R antagonist – MC4R antagonists of cAMP signaling, primary screen, cell-based, TR-FRET, antagonist arm of biased-ligand search. MC4R-expressing cells, MTII-stimulated cAMP, LANCE TR-FRET. AID 540295, 2011. 360,000 compounds, 0.48% hits. inhibition, % at 6.5 µM;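 active = inhibition above its plate's cutoff, the mean of tested wells on that plate plus 3 SD, cut at about 29% in these data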
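System: U2OS cells stably expressing human melanocortin 4 receptor (MC4R). Reagent: Melanotan II challenge after compound preincubation. Doses: 6.5 µM. Times: 30-min compound, 1-h challenge, 1-h detection, room temperature. Measured by: TR-FRET with Eu-cAMP and labeled anti-cAMP, 671 nm. Replicates: singlicate.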
CSC inhib – cancer stem cell viability inhibitors, primary screen, luminescence; cancer stem cell-like cells viability; inhibition, % at 7.5 µM; 300,000 compounds, 1.1% hits; AID 2717, 2010; in the data active = inhibition above about 75%; tested in HMLE shEcad cells
Each line names hits and unclear results; the compound was inactive in the other large screens.

C[C@H]1CN([C@@H](C)CO)C(=O)CCCn2nncc2CO[C@@H]1CN(C)S(=O)(=O)c1ccc(-n2cccn2)cc1	none (no result: Beta apoptosis, ANO1 block, ANO1 activ, CSC inhib)
NNC(=S)Nc1c(F)cc(F)cc1Br	none
Cc1ccc(NC(=O)c2ccc(C#CC3(O)CCCCC3)cc2)cc1C	MC4R barr agon 9.0 (no result: CSC inhib)
CC1c2cc3c(cc2CCN1S(=O)(=O)c1ccccc1)OCCCO3 (stereo unspecified)	none
CCS(=O)(=O)N1Cc2ccccc2CC1C(=O)Nc1ccc(OC)c(OC)c1 (stereo unspecified)	none
Cn1cc(CN2CCC(C(=O)N3CCCC3)CC2)c(-c2ccccc2F)n1	none
CC1(C)COC(c2cc3c(cc2Br)OCO3)OC1	none (no result: Beta apoptosis, ANO1 block, CSC inhib)
CCN(CC)CCOc1ccc(/C(=C(\Cl)c2ccccc2)c2ccccc2)cc1	CSC inhib 103
CCCCCCC(=O)N1C/C=C\C(c2ccc(OC)cc2)N(Cc2ccc(F)cc2)C(=O)[C@H]1Cc1ccccc1 (stereo partly specified)	Beta apoptosis 100 (no result: MC4R barr agon, ANO1 activ, MC4R antagonist)
CCOc1ccc(/C=C/C(=O)Nc2ccc(N3CCOCC3)cc2)cc1	MC4R barr agon 8.9
CC(=O)Nc1cccc(-c2cc(NC(C)=O)c3ncc(-c4cccc(C(C)=O)c4)n3c2)c1	MC4R barr agon 8.6 (no result: Beta apoptosis, ANO1 block, ANO1 activ, CSC inhib)
Cc1cc(C)nc(NC(=O)c2ccc(COc3ccccc3Cl)cc2)c1	CSC inhib 99
N#CC1=C(N)NC(SCc2ccc(Br)cc2)=C(C#N)C12CCCCC2	ANO1 block 100
O=c1cc(N2CCCCC2)c(-c2ccccc2)nn1Cc1ccc(Cl)cc1	CSC inhib 102.8 (no result: Beta apoptosis)
CN1CC(c2ccccc2)C2(SC(=S)N(Cc3ccco3)C2=O)C12C(=O)Nc1ccccc12 (stereo unspecified)	CSC inhib 104
CC[C@@]1(O)C(=O)OCc2c1cc1n(c2=O)Cc2cc3c(CN(C)C)c(O)ccc3nc2-1	CSC inhib 104
Cc1nn(-c2ccccc2)c(Cl)c1C(=O)N1CCN(c2ncnc3c2cnn3-c2ccccc2)CC1	ANO1 block 25
CSc1ncccc1C(=O)Nc1ccc(S(=O)(=O)N2CCCC2)cc1	none (no result: ANO1 block, CSC inhib)
CC1(Cc2cccc(C(F)(F)F)c2)C(=O)Nc2ccc(-c3ccc(F)c(Cl)c3)cc21 (stereo unspecified)	none (no result: Beta apoptosis, ANO1 block, ANO1 activ, CSC inhib)
O=C1C(Cl)=C(Nc2ccccc2)C(=O)c2ccccc21	CSC inhib 111.7
Cc1ccc(NC(=O)COc2coc(CN3CCc4ccccc43)cc2=O)c(C)c1	none
O=C(NCC(c1ccco1)N1CCc2ccccc2C1)c1ccc(Cl)c([N+](=O)[O-])c1 (stereo unspecified)	none
CC(C)(C)n1nnnc1C(c1ccccn1)N(Cc1ccccc1)Cc1ccc(Cl)cc1 (stereo unspecified)	ANO1 activ -5.1 (no result: Beta apoptosis)
CCc1ncc(C)nc1CC	ANO1 block 100
Cc1cc(C)n(CCc2nc(-c3ccc(C(C)(C)C)cc3)cs2)n1	ANO1 block 25
COCCCNc1nccn2ccnc12	none (no result: Beta apoptosis, ANO1 block, ANO1 activ, CSC inhib)
S=c1[nH]nc(-c2cc(-c3ccccc3)n[nH]2)n1/N=C/C(Br)=C/c1ccccc1	Beta apoptosis inconclusive, CSC inhib 83
N/C(=N\OC(=O)COc1ccc2ccccc2c1Br)c1cccnc1	ANO1 block 25 (no result: MC4R barr agon, ANO1 activ, MC4R antagonist)
O=S(=O)(Nc1ccc(-n2cnnn2)cc1)c1ccc(Cl)s1	none (no result: Beta apoptosis, ANO1 block, CSC inhib)
N#Cc1c(NC(=O)c2ccccc2)sc2c1CCC2	none
Cc1ccc(C2=NN(Cc3nnc(-c4ccccc4)o3)C(=O)SC2)cc1	ANO1 block 25
C=CCn1c(CSCc2ccccc2)nnc1SCC(=O)N1CCN(c2ccccc2)CC1	none (no result: CSC inhib)
CCSc1nc2nccnc2c(=O)[nH]1	none (no result: Beta apoptosis, ANO1 block, CSC inhib)
CC(C)c1ccc(NC(=O)c2snc3ccc(Cl)cc23)cc1	CSC inhib 80
O=C1C2CC=CCC2C(=O)N1c1ccc(NCCc2ccc(O)cc2)c([N+](=O)[O-])c1 (stereo unspecified)	ANO1 block 25
CSc1ccc(CN2CCC(C)(Oc3ccc(F)cc3)C2)cc1 (stereo unspecified)	none (no result: Beta apoptosis, ANO1 block, ANO1 activ, CSC inhib)
CCN(CC)S(=O)(=O)c1cc(NC(=O)Cn2ncc(Cl)c(Cl)c2=O)ccc1C	CSC inhib inconclusive
CCOC(=O)CSc1nnc(NC(=O)c2cccc(S(=O)(=O)N3CCCCCC3)c2)s1	ANO1 block 25
CCN1C(=O)C2CCCCN2c2ccc(C(=O)NCCOC)cc21 (stereo unspecified)	none
CC(=O)NC(c1ccco1)c1cc(Cl)c2ccccc2c1O (stereo unspecified)	none (no result: ANO1 block)
Cc1c(CN2CCC(CO)(Cc3cccc(C(F)(F)F)c3)CC2)c2ccccc2n1C	none (no result: CSC inhib)
COc1ccc(C2/C=C\CN3CCC[C@H]3C(=O)N2Cc2ccc(F)cc2)cc1 (stereo partly specified)	none (no result: Beta apoptosis, ANO1 block, CSC inhib)
COC(=O)c1sccc1N/N=C/c1ccc(OC)c(OC)c1OC	none
COc1ccc(-c2cnc3c(NC=O)cc(-c4ccc(S(C)(=O)=O)cc4)cn23)cc1OC	none (no result: Beta apoptosis, ANO1 block, ANO1 activ, CSC inhib)
Cc1ccc(-n2sc3cc(F)ccc3c2=O)c(C)c1	MC4R barr agon 8.8 (no result: Beta apoptosis, ANO1 block, ANO1 activ, CSC inhib)
COc1ccc(Cn2cc3c(-c4ccc(F)cc4)nnc-3c3cc(OC)c(OC)cc32)cc1	Beta apoptosis 100
COc1ccc(CN(C)C(=O)c2ccc(NS(=O)(=O)c3ccc(F)cc3)cc2)c(OC)c1OC	Beta apoptosis 95
O=c1c2c(-c3ccccc3)csc2nc2c3ccccc3c(NCCN3CCOCC3)nn12	MC4R barr agon 9.3 (no result: Beta apoptosis, ANO1 block, CSC inhib)
CCCc1nc2ccccc2c(=O)n1/N=C/c1ccccc1O	Beta apoptosis 97
Cc1ccc(-n2c(SCC(=O)O)nc3sc4c(c3c2=O)CCCC4)cc1	none
CN(C)C(=O)c1ccc(NC(=O)c2cccc(S(=O)(=O)N3CCCc4ccccc43)c2)cc1	none (no result: CSC inhib)
COc1ccc(C2=Nn3c(nnc3-c3ccccc3F)SC2)cc1OC1CCCC1	CSC inhib 82 (no result: ANO1 block)
Cc1ccc(-c2cc(-c3ccccc3)nc(Cl)n2)cc1	none
CN1CCc2c(sc(NC(=O)c3ccc(S(=O)(=O)N4CCc5ccccc54)cc3)c2C(N)=O)C1	CSC inhib 82 (no result: MC4R barr agon, ANO1 activ, MC4R antagonist)
COc1ccc(OC)c(N=c2oc3c(OC)cccc3cc2C(=O)NCc2ccco2)c1	none (no result: CSC inhib)
CC1(C(=O)NCc2ccccc2Br)CCN1C(=O)C1(c2ccc(Cl)cc2)CC1 (stereo unspecified)	none (no result: Beta apoptosis, ANO1 block, ANO1 activ, CSC inhib)
CCOC(=O)c1[nH]nc(-c2cc(CC)c(O)cc2O)c1-c1cscn1	none
CCC(CO)Oc1cc(NCc2ccc(Cl)cc2Cl)c2ncn(C(C)C)c2c1 (stereo unspecified)	CSC inhib 111 (no result: ANO1 block)

Source: PubChem
